Each structure is given as a SMILES string. Activity calls are given as the source filed them. No cut-off for these calls is given here.

By inhibition is commonly meant the change of the read-out against control, counted positive when it falls. For orientation: IC50 means the concentration that inhibits the measured activity by half. Lower therefore signals inhibition by little substance.

Series [1] concerns the target Acetylcholinesterase (Electrophorus electricus) (UniProt O42275). Briefly: Inhibition of electric eel AChE using […] as a substrate at 30 uM incubated for 10 mins by DTNB reagent based Ellman's method. In outline:
(§1)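 Ellman method in Tris-HCl 0.02 M pH 7.5 with BSA, inhibitor at 30 uM final, DMSO 0.2% vehicle as negative control. Enzyme (eeAChE or equine serum BuChE) with DTNB preincubated 10 min at room temperature; acetylthiocholine or butyrylthiocholine iodide added, absorbance at 415 nm after 10 min. Activity as % of DMSO control, blank-corrected; triplicate.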
A general note: Ellman's reagent forms a yellow product with free thiols.

In series [2] the target is Cholinesterase (Equus caballus) (UniProt P81908). Briefly: Inhibition of equine serum BuChE using S-butyrylthiocholine iodide as a substrate at 30 uM incubated for 10 mins by DTNB reagent based Ellman's method. Format: cell-free. The method in brief:
as §1

In series [3] the test system is SH-SY5Y. The experiment in a line: Cytotoxicity against human SH-SY5Y cells assessed as reduction in cell viability at 80 uM incubated for 24 hrs by MTT assay. Format: functional. The method in brief:
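SH-SY5Y cells seeded at 2×10^4 per well, grown 24 h, then treated 24 h at 37 °C (range 2.5–80 uM). MTT 0.5 mg mL-1 in HBSS for 2 h; formazan dissolved in isopropanol, read at 570 nm (reference 690 nm). Viability relative to untreated cells; mean ± SEM of three independent experiments.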
In general terms: Tetrazolium assays rely on reduction of a dye to a coloured formazan, in cell work by metabolically active cells.

Series [4] in a line: Permeability of compound in PBS buffer at pH 6.6 by PAMPA-GIT assay. Format: ADME. The method in brief: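 PAMPA-GIT: 10 μM compound in PBS pH 6.6 as donor, filter coated with soy L-α-phosphatidylcholine (20 mg/mL in dodecane). Acceptor was PBS pH 7.4:DMSO (95:5). Plates shaken at 50 rpm for 8 h at room temperature. Run in triplicate; absorbed fraction (Fa%) classed high, medium or low.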
On the technique in general: PAMPA measures passive passage across an artificial lipid membrane.

Series [5] can be described thus: Permeability of compound in PBS buffer at pH 7.4 by PAMPA-BBB assay. The conditions noted are these: read-out: permeability. Type of series: ADME. The method in brief:
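PAMPA-BBB: compound dissolved in ethanol, diluted with PBS pH 7.4 and filtered, then added in triplicate to a donor filter coated with porcine brain polar lipid (20 mg/mL in dodecane). Acceptor was PBS pH 7.4:ethanol (70:30). Incubated 2 h 45 min at about 25 °C, humidified. Donor and acceptor concentrations read by UV; compounds classed BBB+ or BBB−.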

Series [6] has as its system Rattus norvegicus. Briefly: Anti-inflammatory activity in LPS-induced Wistar rat assessed as increase in traveled distance at po dosed measured upto 24 hrs by open field test. Type of series: functional, organism-based. The method in brief: (§2)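 Adult male Wistar rats (n = 7–8 per group), overnight 8 h fast; vehicle or compound by gavage, then LPS or saline intraperitoneally. 2 h after LPS, each rat was placed in the centre of a circular open-field arena and filmed for 5 min. Distance travelled and immobility time were scored by video tracking. Results given as mean ± SEM.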

In a further series the target is Acetylcholinesterase (Electrophorus electricus, UniProt O42275). The experiment in a line: Inhibition of electric eel AChE using […] as a substrate incubated for 10 mins by DTNB reagent based Ellman's method.
Acetylcholinesterase, sequence (O42275 whole entry): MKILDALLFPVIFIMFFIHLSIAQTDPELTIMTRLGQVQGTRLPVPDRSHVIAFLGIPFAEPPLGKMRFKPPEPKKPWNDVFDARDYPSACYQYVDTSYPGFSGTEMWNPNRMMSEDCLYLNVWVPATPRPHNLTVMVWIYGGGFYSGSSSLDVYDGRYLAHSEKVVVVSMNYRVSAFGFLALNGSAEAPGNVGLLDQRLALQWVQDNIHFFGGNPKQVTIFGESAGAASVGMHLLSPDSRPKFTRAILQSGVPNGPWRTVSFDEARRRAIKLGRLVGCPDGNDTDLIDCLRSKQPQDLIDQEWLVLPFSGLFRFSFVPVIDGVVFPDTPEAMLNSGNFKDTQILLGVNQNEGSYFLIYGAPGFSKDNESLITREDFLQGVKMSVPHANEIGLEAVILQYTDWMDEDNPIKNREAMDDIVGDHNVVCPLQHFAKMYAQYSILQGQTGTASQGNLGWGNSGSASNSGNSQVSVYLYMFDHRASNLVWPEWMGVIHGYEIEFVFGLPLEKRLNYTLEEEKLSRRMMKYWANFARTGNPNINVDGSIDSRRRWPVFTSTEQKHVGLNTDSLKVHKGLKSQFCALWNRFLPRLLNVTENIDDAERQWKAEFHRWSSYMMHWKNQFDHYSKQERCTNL
Series [7] concerns Rattus norvegicus. The experiment in a line: Anti-inflammatory activity in LPS-induced Wistar rat assessed as decrease in immobility time at po dosed measured upto 24 hrs by open field test. Type of series: functional, organism-based. In outline:
as §2

The subject of series [8] is Rattus norvegicus. The experiment in a line: Anti-inflammatory activity in LPS-induced Wistar rat assessed as increase in food intake at po dosed measured upto 24 hrs. Format: functional, organism-based. In outline: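 Adult male Wistar rats (n = 7 per group), housed individually; overnight 8 h fast, then food removed 2 h on the test day. Vehicle or compound was given by gavage, then LPS or saline intraperitoneally. Pre-weighed pelleted feed was reintroduced and weighed at 2, 4, 6 and 24 h. Results given as mean ± SEM.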

Series [9] has as its system THP-1. Briefly: Anti-inflammatory activity in human THP-1 cells assessed as inhibition of LPS-induced iNOS expression at 10 uM incubated for 24 hrs by RT-PCR analysis. Format: functional. The method in brief:
(§3)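 THP-1 monocytes differentiated to microglia-like cells with PMA 5 ng mL-1 for 24 h, then exposed 24 h to LPS 1 ug mL-1 together with compound (10 uM). RNA extracted; expression by quantitative RT-PCR, relative quantification by 2^-ΔΔCt with untreated cells as control. Mean ± SEM of three independent experiments.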

Series [10] concerns THP-1. Briefly: Anti-inflammatory activity in human THP-1 cells assessed as inhibition of LPS-induced IL-1beta expression at 10 uM incubated for 24 hrs by RT-PCR analysis. Type of series: functional. The method in brief: as §3
The test system of series [11] is SH-SY5Y. Briefly: Neuronal plasticity in human SH-SY5Y cells assessed as increase in SYP gene expression at 10 uM incubated for 24 hrs by RT-PCR analysis. Format: functional, cell-based. In outline:
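SH-SY5Y cells grown in DMEM with 10% FBS and differentiated with retinoic acid (10 μM) for 6 days. Compound 10 μM for 24 h. RNA extracted, SYP mRNA measured by quantitative RT-PCR, relative quantity by 2^-ΔΔCt against untreated cells. Three independent experiments, mean ± SEM, Student's t-test.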

Cholinesterase (Equus caballus), sequence (P81908 whole entry): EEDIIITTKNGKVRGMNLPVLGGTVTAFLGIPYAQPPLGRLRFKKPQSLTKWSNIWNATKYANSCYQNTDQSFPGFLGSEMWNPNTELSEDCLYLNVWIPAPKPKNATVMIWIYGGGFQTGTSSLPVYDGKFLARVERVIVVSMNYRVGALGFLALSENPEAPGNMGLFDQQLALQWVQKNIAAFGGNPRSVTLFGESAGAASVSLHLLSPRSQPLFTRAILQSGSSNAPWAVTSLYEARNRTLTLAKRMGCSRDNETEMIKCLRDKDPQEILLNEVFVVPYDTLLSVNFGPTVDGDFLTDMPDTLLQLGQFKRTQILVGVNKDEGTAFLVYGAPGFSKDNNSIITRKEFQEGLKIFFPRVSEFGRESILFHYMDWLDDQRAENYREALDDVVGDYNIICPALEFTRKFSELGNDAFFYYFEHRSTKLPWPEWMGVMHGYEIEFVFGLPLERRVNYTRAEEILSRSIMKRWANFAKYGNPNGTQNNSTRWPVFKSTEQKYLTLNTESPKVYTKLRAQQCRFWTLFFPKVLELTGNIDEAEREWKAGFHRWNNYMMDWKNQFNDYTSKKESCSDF
Acetylcholinesterase (Electrophorus electricus), sequence (O42275 24-633 limits assumed): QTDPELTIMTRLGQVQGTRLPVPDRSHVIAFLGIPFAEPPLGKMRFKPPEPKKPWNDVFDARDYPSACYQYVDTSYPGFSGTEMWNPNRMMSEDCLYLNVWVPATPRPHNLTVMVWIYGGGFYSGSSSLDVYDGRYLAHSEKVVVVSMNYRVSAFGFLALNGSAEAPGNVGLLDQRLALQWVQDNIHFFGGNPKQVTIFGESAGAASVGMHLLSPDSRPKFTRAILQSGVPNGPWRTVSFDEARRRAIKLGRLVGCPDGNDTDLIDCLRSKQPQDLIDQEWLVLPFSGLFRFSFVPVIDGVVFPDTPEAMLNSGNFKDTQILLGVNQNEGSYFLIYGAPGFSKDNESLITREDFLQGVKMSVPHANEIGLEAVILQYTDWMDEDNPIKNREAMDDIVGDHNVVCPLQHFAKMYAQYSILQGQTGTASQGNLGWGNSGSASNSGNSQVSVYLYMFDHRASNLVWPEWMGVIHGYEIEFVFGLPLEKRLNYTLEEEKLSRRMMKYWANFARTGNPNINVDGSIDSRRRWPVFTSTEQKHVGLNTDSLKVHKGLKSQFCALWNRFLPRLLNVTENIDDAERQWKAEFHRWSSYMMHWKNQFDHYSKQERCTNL

Regarding `O=C(CN1C(=O)c2ccccc2C1=O)N1CCN(Cc2ccc(Br)cc2)CC1`, the inhibition in series [1] was 8.38%; in series [2] it was -1.37%.
For the compound `O=C(CN1C(=O)c2ccccc2C1=O)N1CCN(c2ncccn2)CC1`, the Activity in the series with SH-SY5Y [3] is 50%. The inhibition was 39.6% in series [1] and -5.36% in series [2].
As to `COc1ccc(CN2CCN(C(=O)CN3C(=O)c4ccccc4C3=O)CC2)cc1`, the values for the inhibition in series [1] and in [2] were 17.1% and 25.4%, respectively.
On the same counts, the results for `O=C(CN1C(=O)c2ccccc2C1=O)N1CCN(Cc2ccc(Cl)cc2)CC1` are 7.82% and 1.26%.
The like results for `O=C(CN1C(=O)c2ccccc2C1=O)N1CCN(c2ccc([N+](=O)[O-])cc2)CC1` were, in that order, 16.9% and -4.97%.
In [4], `O=C(CN1C(=O)c2ccccc2C1=O)N1CCN(c2ccncc2)CC1` displayed a Fa of 69.8%. The Papp was found to be 3.15 ×10⁻⁶ cm/s in series [4] (read-out: permeability) and 13.9 ×10⁻⁶ cm/s in series [5]. For the same compound, the inhibition is 85% in [1] and -4.47% in series [2]. The result in the series on Rattus norvegicus [6], with Rattus norvegicus [7], with Rattus norvegicus [8] and with SH-SY5Y [11] was Active. At Acetylcholinesterase, it took 3.15 µM to reach half-maximal inhibition (IC50). The inhibition at 10 µM amounted to 43% in the series with THP-1 [9] and 39% with THP-1 [10].
On to `Cc1ccc(N2CCN(C(=O)CN3C(=O)c4ccccc4C3=O)CC2)cc1`, for which the inhibition came out at 11.6% in [1] and 0.3% in series [2].
As to `O=C(CN1C(=O)c2ccccc2C1=O)N1CCN(c2ccc(Cl)cc2)CC1`, the Activity with SH-SY5Y [3] amounted to 50%. Besides, the results for the inhibition in series [1] and in series [2] were 8.11% and -2.09%, respectively.
